The test system of one test is NCI-H460. Briefly: Cytotoxicity against human NCI-H460 cells assessed as growth inhibition after 72 hrs by sulforhodamine B assay. It counts as functional, cell-based. Particulars: NCI-H460, 72 h. In short, it runs like this: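 Log-phase NCI-H460 cells seeded, drug added 24 h later, exposed 72 h. Survival read by sulforhodamine B staining. IC50 fitted by curve analysis as the concentration halving cell number relative to untreated controls.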
A general note: The SRB assay estimates cell density from bound dye.

In test [1] the target is Heat shock protein HSP 90-alpha (Homo sapiens, UniProt P07900). Briefly: Displacement of GM-FTC from Hsp90-alpha (unknown origin) after 4 hrs by fluorescence polarization assay. A general note: Polarisation of emitted light reports the rotation of a fluorescent probe.
The test system of test [2] is K562. Briefly: Cytotoxicity against human K562 cells assessed as growth inhibition after 72 hrs by trypan blue exclusion assay. Particulars: for IC50: K562, 72 h. It counts as functional, cell-based. In short, it runs like this:
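K562 cells, 2×10^5 per well in 1 mL complete medium, exposed to a range of drug concentrations. Cells stained with trypan blue and counted on a hemocytometer; dye-uptaking cells scored nonviable. Viable count expressed as percent of control proliferation; IC50 is the concentration giving 50% growth inhibition. Methods give 48 h incubation, table footnote 72 h exposure.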

The subject of test [3] is K562. Briefly: Induction of apoptosis in human K562 cells assessed as hypoploid nuclei accumulated in sub-G0-G1 phase after 72 hrs by propidium iodide staining-based fluorescence microscopic analysis. Particulars: K562, 72 h.
For test [4], the system named is K562. Put plainly: Cell cycle arrest in human K562 cells assessed as accumulation at G1 phase at 1 uM after 24 hrs by propidium iodide staining-based flow cytometric analysis. It counts as functional. In short, it runs like this: (§1)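 K562 cells exposed for 24 h, then washed once in ice-cold PBS. Resuspended at 1×10^6 cells/mL in a hypotonic solution of propidium iodide in 0.1% sodium citrate with 0.03% (v/v) Nonidet P-40 for 30 min. Filtered through nylon cloth, then single-parameter DNA fluorescence histograms read by flow cytometry. Cell-cycle phase distribution obtained by modelling, with untreated cells as control.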
For orientation: In flow cytometry, cells or beads pass a laser one at a time.

For test [5], the system named is K562. Briefly: Cell cycle arrest in human K562 cells assessed as reduction of S phase fraction at 1 uM after 24 hrs by propidium iodide staining-based flow cytometric analysis. It counts as functional. In short, it runs like this:
as §1

Test [6] has as its system K562. Briefly: Cell cycle arrest in human K562 cells assessed as accumulation at G1 phase at 10 uM after 24 hrs by propidium iodide staining-based flow cytometric analysis. It counts as functional. In short, it runs like this:
as §1

Test [7] concerns K562. Briefly: Cell cycle arrest in human K562 cells assessed as reduction of S phase fraction at 10 uM after 24 hrs by propidium iodide staining-based flow cytometric analysis. It counts as functional. An outline of the steps: as §1
The subject of test [8] is K562. Put plainly: Cell cycle arrest in human K562 cells assessed as accumulation at G1 phase at 75 uM after 24 hrs by propidium iodide staining-based flow cytometric analysis. It counts as functional. An outline of the steps:
as §1

The subject of test [9] is K562. Put plainly: Cell cycle arrest in human K562 cells assessed as reduction of S phase fraction at 75 uM after 24 hrs by propidium iodide staining-based flow cytometric analysis. It counts as functional. An outline of the steps:
as §1

The source of these data is ChEMBL document CHEMBL3232879, “4,5,6,7-Tetrahydro-isoxazolo-[4,5-c]-pyridines as a new class of cytotoxic Hsp90 inhibitors” (Eur J Med Chem, 2014).

The IC50 is the concentration that inhibits the measured activity by half. The term AC50 denotes the concentration giving half of the maximal activity seen.

SMILES strings stand for the structures. Active and inactive are the calls of the source. The rule behind the calls is not given here.

With `CCOC(=O)c1noc2c1CN(C(=O)c1cc(C(C)C)c(O)cc1O)CC2`, the concentration for half-maximal inhibition (IC50) in the test with NCI-H460 amounted to 870 nM; in test [1], 100 nM.
Regarding `CCOC(=O)c1noc2c1CN(C(=O)c1ccc(O)cc1O)CC2`, the results for the IC50 (in the test on NCI-H460; in test [1]) were greater than 20000 nM and 3900 nM, respectively.
Consider `CCNC(=O)c1noc2c1CN(C(=O)c1cc(C(C)C)c(OC(C)=O)cc1OC(C)=O)CC2`, for which the concentration for half-maximal inhibition (IC50) in the test with NCI-H460 was determined as 230 nM.
For the compound `CC(C)c1cc(C(=O)N2CCc3onc(C(=O)NCCCl)c3C2)c(O)cc1O`, the results for the IC50 (in the test with NCI-H460; in test [1]) were 200 nM and 34 nM, respectively.
For `CC(C)c1cc(C(=O)N2CCc3onc(C(=O)NC4CCCC4)c3C2)c(O)cc1O`, in that order: 900 nM and 68 nM.
As to `CCNC(=O)c1noc2c1CN(C(=O)Nc1cc(C(C)C)c(O)cc1O)CC2`, the values for the IC50 (with NCI-H460; in test [1]) were greater than 1000 nM and greater than 100000 nM, respectively.
As to `COC(=O)c1noc2c1CN(C(C)=O)CC2`, the results for the IC50 (in the test with NCI-H460; in test [1]) were greater than 1000 nM and greater than 100000 nM, respectively.
`CCNC(=O)c1noc2c1CN(C(=O)Nc1cc(Cl)c(O)cc1O)CC2`: the IC50 was greater than 1000 nM with NCI-H460 and greater than 100000 nM in test [1].
Take `CCOC(=O)c1noc2c1CN(C(=O)c1cc(Cl)c(O)cc1O)CC2`: the concentration for half-maximal inhibition (IC50) in the test with NCI-H460 is greater than 20000 nM; in test [1], 160 nM.
For `CC(C)c1cc(C(=O)N2CCc3onc(C(=O)NCCN4CCOCC4)c3C2)c(O)cc1O`, in that order: 190 nM and 54 nM.
Consider `CCNC(=O)c1noc2c1CN(Cc1cc(Cl)c(O)cc1O)CC2`, for which the IC50 was greater than 20000 nM with NCI-H460 and 1400 nM in test [1].
For the compound `CCNC(=O)c1noc2c1CN(C(=O)c1ccc(O)cc1O)CC2`, the results for the IC50 (in the test on NCI-H460; in [1]) were greater than 20000 nM and 1200 nM, respectively.
Regarding `C=CCNC1=C2C[C@@H](C)C[C@H](OC)[C@H](O)[C@@H](C)/C=C(\C)[C@H](OC(N)=O)[C@@H](OC)/C=C\C=C(/C)C(=O)NC(=CC1=O)C2=O` [TANESPIMYCIN], in the test with K562 [2], the IC50 was determined as 150 nM. Moreover, in the test with K562 [3], the AC50 was determined as 3100 nM. In addition, the result with K562 [4] and in the test with K562 [5] was Active.
For `CCNC(=O)c1noc2c1CN(C(=O)c1cc(C(C)C)c(O)cc1O)CC2`, in the test with K562 [2], the “growth inhibition (GI)” value was “Dose-dependent effect”. The results for the IC50 (in the test on K562 [2]; in the test with NCI-H460; in test [1]) were 720 nM, 450 nM and 29 nM, respectively. Moreover, the result with K562 [6] and in the test on K562 [7] was Active. Moreover, the AC50 in the test with K562 [3] is 5400 nM.
For `CCNC(=O)c1noc2c1CN(C(=O)c1cc(Cl)c(O)cc1O)CC2`, the “growth inhibition (GI)” value in the test on K562 [2] is “Dose-dependent effect”. The figures for the IC50 (in the test on K562 [2]; in the test on NCI-H460; in test [1]) were 32600 nM, 9700 nM and 110 nM, respectively. The result with K562 [8] and in the test with K562 [9] was Active. For the same compound, in the test on K562 [3], the AC50 is greater than 100000 nM.
